# Experimental data published in ChEMBL document CHEMBL4811287, “Discovery of dronedarone and its analogues as NLRP3 inflammasome inhibitors with potent anti-inflammation activity” (Bioorg Med Chem Lett, 2021).
# The source made the active and inactive calls. The rule behind the calls is not given here.
# Key:
# [1] = target: NACHT, LRR and PYD domains-containing protein 3 (Mus musculus, UniProt Q8R4B8); assay: (§1) Inhibition of NLRP3 inflammasome in LPS-primed mouse J774.A1 cells assessed as reduction in IL-1beta secretion preincubated with compound for 1 hr followed by nigericin stimulation for 1 hr by ELISA; type: cell-based
# NACHT, LRR and PYD domains-containing protein 3, sequence (Q8R4B8 whole entry, the tested form may be a part): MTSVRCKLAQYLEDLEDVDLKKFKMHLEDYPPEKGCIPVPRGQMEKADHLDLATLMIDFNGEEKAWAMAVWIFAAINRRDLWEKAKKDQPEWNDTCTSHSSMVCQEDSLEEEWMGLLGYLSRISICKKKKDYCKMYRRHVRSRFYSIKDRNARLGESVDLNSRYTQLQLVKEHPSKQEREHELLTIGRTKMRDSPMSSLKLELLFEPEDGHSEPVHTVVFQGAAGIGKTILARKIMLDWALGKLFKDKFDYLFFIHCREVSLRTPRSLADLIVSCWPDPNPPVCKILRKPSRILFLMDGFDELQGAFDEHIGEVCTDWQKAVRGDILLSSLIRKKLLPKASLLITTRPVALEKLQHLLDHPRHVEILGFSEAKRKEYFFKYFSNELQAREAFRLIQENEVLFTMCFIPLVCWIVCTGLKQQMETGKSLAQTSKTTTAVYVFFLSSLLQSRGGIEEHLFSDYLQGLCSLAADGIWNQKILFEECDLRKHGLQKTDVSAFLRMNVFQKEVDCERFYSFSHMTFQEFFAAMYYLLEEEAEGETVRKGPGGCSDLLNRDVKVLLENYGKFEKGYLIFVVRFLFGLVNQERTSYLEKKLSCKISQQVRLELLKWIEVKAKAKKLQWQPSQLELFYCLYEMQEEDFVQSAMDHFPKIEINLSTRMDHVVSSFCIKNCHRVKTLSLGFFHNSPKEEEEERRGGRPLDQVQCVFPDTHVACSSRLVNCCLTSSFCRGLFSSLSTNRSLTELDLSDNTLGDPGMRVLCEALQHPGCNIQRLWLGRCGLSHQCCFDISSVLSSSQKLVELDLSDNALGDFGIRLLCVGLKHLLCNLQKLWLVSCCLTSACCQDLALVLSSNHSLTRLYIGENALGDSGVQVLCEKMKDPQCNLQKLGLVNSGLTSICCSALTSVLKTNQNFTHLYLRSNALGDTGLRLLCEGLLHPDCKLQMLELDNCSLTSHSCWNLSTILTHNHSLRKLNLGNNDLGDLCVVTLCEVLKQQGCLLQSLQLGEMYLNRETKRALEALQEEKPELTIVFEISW
# Outline: (§2)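 J774A.1 murine macrophages primed with LPS, exposed to compound at indicated doses for 1 h, then stimulated with nigericin for another 1 h; IL-1β released into supernatant measured by ELISA.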
# Mus musculus [2] = assay: Antiinflammatory activity against LPS-induced sepsis C57BL/6 mouse model assessed as decrease in peritoneal fluid IL-1beta level at 100 mg/kg, ip administered as single dose prior to LPS challenge by ELISA; type: functional; conditions: C57BL/6, ip
# Outline: (§3)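 C57BL/6 mice given 100 mg/kg ahead of intraperitoneal LPS injection. Serum and peritoneal lavage fluid collected and cytokines (IL-1β, IL-6, TNF-α) quantified by ELISA. n = 5 per group, means ± SEM, compared against LPS-only group.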
# [3] = target: NACHT, LRR and PYD domains-containing protein 3 (Mus musculus) (UniProt Q8R4B8); assay: Inhibition of NLRP3 inflammasome in LPS/nigericin-stimulated mouse J774.A1 cells assessed as effect on pro-caspase-1 expression level in cell lysates by Western blot analysis; type: subcellular
# NACHT, LRR and PYD domains-containing protein 3 (Mus musculus), sequence (Q8R4B8 whole entry, the tested form may be a part): as above
# Outline: (§4)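 LPS-primed J774A.1 cells treated with compound, then nigericin-activated; NLRP3-related proteins analysed by Western blot in cell supernatant (caspase-1 p20, IL-1β) and cell lysate.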
# Mus musculus [4] = assay: Antiinflammatory activity against LPS-induced sepsis C57BL/6 mouse model assessed as decrease in serum IL-1beta level at 100 mg/kg, ip administered as single dose prior to LPS challenge by ELISA; type: functional; conditions: C57BL/6, ip; outline: as §3
# [5] = target: NACHT, LRR and PYD domains-containing protein 3 (Mus musculus) (UniProt Q8R4B8); assay: as §1; type: cell-based; conditions: time 2.0 hrs; outline: as §2
# [6] = target: NACHT, LRR and PYD domains-containing protein 3 (Mus musculus) (UniProt Q8R4B8); assay: Inhibition of NLRP3 inflammasome in LPS/nigericin-stimulated mouse J774.A1 cells assessed as effect on pro-IL-1beta expression level in cell lysates by Western blot analysis; type: subcellular; outline: as §4
# J774.A1 = assay: Effect on NLRP3 expression in LPS/nigericin-stimulated mouse J774.A1 cell lysates by western blot analysis; type: functional, subcellular; outline: as §4
# Mus musculus [7] = assay: Antiinflammatory activity against LPS-induced sepsis C57BL/6 mouse model assessed as decrease in serum IL-6 level at 100 mg/kg, ip administered as single dose prior to LPS challenge by ELISA; type: functional; conditions: C57BL/6, ip; outline: as §3
# [8] = target: NACHT, LRR and PYD domains-containing protein 3 (Mus musculus) (UniProt Q8R4B8); assay: Inhibition of NLRP3 inflammasome in LPS/nigericin-stimulated mouse J774.A1 cells assessed as effect on ASC expression level in cell lysates by Western blot analysis; type: subcellular; outline: as §4
# [9] = target: NACHT, LRR and PYD domains-containing protein 3 (Mus musculus) (UniProt Q8R4B8); assay: Inhibition of NLRP3 inflammasome in LPS/nigericin-stimulated mouse J774.A1 cells assessed as reduction in IL-1beta level in cell supernatant by Western blot analysis; conditions: dose 1-20 µM; outline: as §4
# [10] = target: NACHT, LRR and PYD domains-containing protein 3 (Mus musculus) (UniProt Q8R4B8); assay: Inhibition of NLRP3 inflammasome in LPS/nigericin-stimulated mouse J774.A1 cells assessed as reduction in caspase 1 p20 level in cell supernatants by Western blot analysis; conditions: dose 1-20 µM; outline: as §4
# Mus musculus [11] = assay: Antiinflammatory activity against LPS-induced sepsis C57BL/6 mouse model assessed as decrease in peritoneal fluid IL-6 level at 100 mg/kg, ip administered as single dose prior to LPS challenge by ELISA; type: functional; conditions: C57BL/6, ip; outline: as §3
# Mus musculus [12] = assay: Antiinflammatory activity against LPS-induced sepsis C57BL/6 mouse model assessed as decrease in serum TNF-alpha level at 100 mg/kg, ip administered as single dose prior to LPS challenge by ELISA; type: functional; conditions: C57BL/6, ip; outline: as §3
# Mus musculus [13] = assay: Antiinflammatory activity against LPS-induced sepsis C57BL/6 mouse model assessed as decrease in peritoneal fluid TNF-alpha level at 100 mg/kg, ip administered as single dose prior to LPS challenge by ELISA; type: functional, organism-based; outline: as §3
# Microglia = assay: Inhibition of Ca2+ channel in mouse microglial cells assessed as inhibition of Abeta-stimulated NLRP3 inflammasome activation-mediated IL-1beta release at 36 nM by ELISA; type: cell-based
# [14] = Inhibition of K+ channel in LPS-primed mouse bone marrow derived macrophages assessed as inhibition of NLRP3 inflammasome activation-mediated IL-1beta release; type: tissue-based; conditions: BMDM
# [15] = Inhibition of Cl- channel in human monocytes assessed as inhibition of ATP-induced NLRP3 inflammasome-activation mediated IL-1beta release; type: cell-based; conditions: Monocyte
# [16] = Inhibition of ATP-sensitive K+ channel in LPS-activated human monocytes assessed as inhibition of NLRP3 inflammasome activation-mediated IL-1beta release; type: cell-based; conditions: Monocyte
IC50 [1] [µM],Compound,also measured
6.77,CCCCc1oc2ccc(NC(C)=O)cc2c1C(=O)c1ccc(OCCCN(CCCC)CCCC)cc1,
33.4,CCCCc1oc2ccc(NS(=O)(=O)c3cccnc3)cc2c1C(=O)c1ccc(OCCCN(CCCC)CCCC)cc1,
13.4,CCCCc1oc2ccc(NS(=O)(=O)N(C)C)cc2c1C(=O)c1ccc(OCCCN(CCCC)CCCC)cc1,
> 100,CCCCc1oc2ccc(NC(=O)c3ccc(OC)cc3)cc2c1C(=O)c1ccc(OCCCN(CCCC)CCCC)cc1,
10.7,CCCCc1oc2ccc(NS(=O)(=O)c3ccccc3)cc2c1C(=O)c1ccc(OCCCN(CCCC)CCCC)cc1,
25.3,C=CS(=O)(=O)Nc1ccc2oc(CCCC)c(C(=O)c3ccc(OCCCN(CCCC)CCCC)cc3)c2c1,
7.65,CCCCc1oc2ccc(NS(=O)(=O)NC(C)C)cc2c1C(=O)c1ccc(OCCCN(CCCC)CCCC)cc1,
3.85,CCCCc1oc2ccc(NC(=O)C(C)C)cc2c1C(=O)c1ccc(OCCCN(CCCC)CCCC)cc1,inhibition in vivo at 100 mg/kg (Mus musculus [2]): 22%; inhibition [3]: inactive; inhibition in vivo at 100 mg/kg (Mus musculus [4]): 42%; inhibition [5]: Dose-Dependent Effect; inhibition [6]: inactive; Activity (J774.A1): inactive; inhibition in vivo at 100 mg/kg (Mus musculus [7]): 0%; inhibition [8]: inactive; inhibition [9]: Dose-Dependent Effect; inhibition [10]: Dose-Dependent Effect; inhibition in vivo at 100 mg/kg (Mus musculus [11]): 2%; inhibition in vivo at 100 mg/kg (Mus musculus [12]): 18%; Activity (Mus musculus [13]): inactive
13.3,CCCCc1oc2ccc(NC(=O)NC(C)C)cc2c1C(=O)c1ccc(OCCCN(CCCC)CCCC)cc1,
25,CCCCc1oc2ccc(NC(=O)NC3CCCC3)cc2c1C(=O)c1ccc(OCCCN(CCCC)CCCC)cc1,
71.2,CCCCc1oc2ccc(NC(=O)Nc3ccc(C)cc3)cc2c1C(=O)c1ccc(OCCCN(CCCC)CCCC)cc1,
81.6,CCCCc1oc2ccc(NS(=O)(=O)c3ccc(C(F)(F)F)cc3)cc2c1C(=O)c1ccc(OCCCN(CCCC)CCCC)cc1,
> 100,CCCCc1oc2ccccc2c1C(=O)c1ccc(OCCCN(CCCC)CCCC)cc1,
> 100,CCCCc1oc2ccc(N)cc2c1C(=O)c1ccc(OCCCN(CCCC)CCCC)cc1,
19,CCCCc1oc2ccc(NS(=O)(=O)CC)cc2c1C(=O)c1ccc(OCCCN(CCCC)CCCC)cc1,
45.5,CCCCc1oc2ccc(NS(=O)(=O)C3CC3)cc2c1C(=O)c1ccc(OCCCN(CCCC)CCCC)cc1,
13.3,CCCCc1oc2ccc(NC(=O)c3ccccc3)cc2c1C(=O)c1ccc(OCCCN(CCCC)CCCC)cc1,
26.7,CCCCc1oc2ccc(S(N)(=O)=O)cc2c1C(=O)c1ccc(OCCCN(CCCC)CCCC)cc1,
18.5,CCCCc1oc2ccc(NC(=O)Nc3ccc(C#N)cc3)cc2c1C(=O)c1ccc(OCCCN(CCCC)CCCC)cc1,
24.5,CCCCc1oc2ccc(NC(=O)Nc3ccc(OC)cc3)cc2c1C(=O)c1ccc(OCCCN(CCCC)CCCC)cc1,
22.2,CCCCc1oc2ccc(S(=O)(=O)NC)cc2c1C(=O)c1ccc(OCCCN(CCCC)CCCC)cc1,
16.1,CCCCc1oc2ccc(NC(=O)Nc3ccc(Cl)cc3)cc2c1C(=O)c1ccc(OCCCN(CCCC)CCCC)cc1,

# More lines, now with the values behind:
Compound,IC50 [1] [µM],also measured
CCCCc1oc2ccc(NS(C)(=O)=O)cc2c1C(=O)c1ccc(OCCCN(CCCC)CCCC)cc1 [DRONEDARONE],6.84,
CCCCc1oc2ccc(S(=O)(=O)NOC)cc2c1C(=O)c1ccc(OCCCN(CCCC)CCCC)cc1,83.8,
CCCCc1oc2ccc(NS(=O)(=O)c3ccc(F)cc3)cc2c1C(=O)c1ccc(OCCCN(CCCC)CCCC)cc1,12.7,
C=CC(=O)Nc1ccc2oc(CCCC)c(C(=O)c3ccc(OCCCN(CCCC)CCCC)cc3)c2c1,26.7,
CCCCc1oc2ccc(S(=O)(=O)N(C)C)cc2c1C(=O)c1ccc(OCCCN(CCCC)CCCC)cc1,61.1,
CCCCc1oc2ccc(NS(=O)(=O)C3CCCCC3)cc2c1C(=O)c1ccc(OCCCN(CCCC)CCCC)cc1,25,
CCCCc1oc2ccc(NS(=O)(=O)NC)cc2c1C(=O)c1ccc(OCCCN(CCCC)CCCC)cc1,11.4,
CCCCc1oc2ccc(NS(=O)(=O)c3ccc(C)cc3)cc2c1C(=O)c1ccc(OCCCN(CCCC)CCCC)cc1,25,
CCCCc1oc2ccc(S(=O)(=O)N(CCC)CCC)cc2c1C(=O)c1ccc(OCCCN(CCCC)CCCC)cc1,> 100,
CCCCC(=O)Nc1ccc2oc(CCCC)c(C(=O)c3ccc(OCCCN(CCCC)CCCC)cc3)c2c1,5.82,
CCCCc1oc2ccc(NC(=O)NC3CCCCC3)cc2c1C(=O)c1ccc(OCCCN(CCCC)CCCC)cc1,74.8,
COCCOC(=O)C1=C(C)NC(C)=C(C(=O)OC(C)C)C1c1cccc([N+](=O)[O-])c1 (stereo not given),,inhibition (Microglia): 48%
"CC(O)CC(=O)O (stereo not drawn) [3-HYDROXYBUTYRIC ACID, (+/-)-]",,IC50 [14]: 2000 µM
C=C(CC)C(=O)c1ccc(OCC(=O)O)c(Cl)c1Cl [ETHACRYNIC ACID],,IC50 [15]: 3 µM
CCCCc1oc2ccc(NC(=O)C(C)(C)C)cc2c1C(=O)c1ccc(OCCCN(CCCC)CCCC)cc1,9.03,
COc1ccc(Cl)cc1C(=O)NCCc1ccc(S(=O)(=O)NC(=O)NC2CCCCC2)cc1 [GLYBURIDE],,IC50 [16]: 12 µM
CCCCc1oc2ccc(NS(=O)(=O)c3ccc(OC)cc3)cc2c1C(=O)c1ccc(OCCCN(CCCC)CCCC)cc1,27.9,
CCCCc1oc2ccc(S(=O)(=O)NCCN(C)C)cc2c1C(=O)c1ccc(OCCCN(CCCC)CCCC)cc1,> 100,
CCCCc1oc2ccc(S(=O)(=O)NC(C)C)cc2c1C(=O)c1ccc(OCCCN(CCCC)CCCC)cc1,42.5,
CCCCc1oc2ccc(NC(=O)NCCC)cc2c1C(=O)c1ccc(OCCCN(CCCC)CCCC)cc1,19.2,
